# Where a SMILES comes first, the peptide text is derived from it. Bridges are numbered along the chain shown (N, C = ends). [ ]: non-standard residue; d: D form. 2Nal = N[C@@H](Cc1ccc2ccccc2c1)C(=O)O; Cit = NC(=O)NCCC[C@H](N)C(=O)O
# Target: T1, C-X-C chemokine receptor type 4 (Homo sapiens, UniProt P61073)
# Assay: Displacement of biotinylated TN14003 from CXCR4 in MDA-MB-231 cells
# Assay type: cell-based
# Settings: not given
# How it was run: (§1)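 MDA-MB-231 cells (2 × 10^4) seeded 2 days before. Exposed to compound at 1, 10, 100 or 1000 nM for 10 min at room temperature, then fixed in ice-cold 4% paraformaldehyde. After rehydration in PBS and avidin/biotin blocking, incubated 45 min at room temperature with 0.05 µg/mL biotinylated TN14003, then streptavidin-rhodamine 30 min. Residual binding assessed by fluorescence microscopy.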
# T1 sequence (P61073 whole entry): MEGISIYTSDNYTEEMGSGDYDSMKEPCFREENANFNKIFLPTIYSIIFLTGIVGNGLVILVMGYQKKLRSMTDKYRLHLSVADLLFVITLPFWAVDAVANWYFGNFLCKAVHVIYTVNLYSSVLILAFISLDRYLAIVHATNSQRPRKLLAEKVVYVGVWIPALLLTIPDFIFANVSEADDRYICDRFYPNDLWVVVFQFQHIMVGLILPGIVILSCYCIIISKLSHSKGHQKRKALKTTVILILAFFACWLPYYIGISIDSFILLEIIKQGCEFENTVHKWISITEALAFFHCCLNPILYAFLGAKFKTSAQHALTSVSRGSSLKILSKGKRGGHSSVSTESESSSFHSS
EC [nM],EC50 [nM],SMILES
> 1000,,c1ccc(NCc2cc(CNc3ccccc3)cc(CNc3ccccc3)c2)cc1
100,,c1ccc(NCc2ccccc2CNc2ccccc2)cc1
1000,,Fc1ccc(NCc2ccc(CNc3ccc(F)cc3)cc2)cc1
> 1000,,NC(=O)c1ccc(C(N)=O)cc1
> 1000,,c1ccc(-c2nc(-c3ccc(-c4nc(-c5ccccc5)c(-c5ccccc5)[nH]4)cc3)[nH]c2-c2ccccc2)cc1
> 1000,,c1cc(CNC2=NCCN2)ccc1CNC1=NCCN1
50,,CC(Nc1ccccc1)c1ccc(C(C)Nc2ccccc2)cc1 (stereo not given)
100,,c1ccc(NCc2c3ccccc3c(CNc3ccccc3)c3ccccc23)cc1
> 1000,,c1ccc(NCCNCc2ccc(CNCCNc3ccccc3)cc2)cc1
> 1000,,N=C(N)c1ccc(CN)cc1
> 1000,,N=C(N)Nc1ccc(NC(=N)N)cc1
1000,,COc1cccc(NC(=O)c2ccc(C(=O)Nc3cccc(OC)c3)cc2)c1
10,,COc1ccccc1NCc1ccc(CNc2ccccc2OC)cc1
> 1000,,c1ccc(NC[C@H]2CC[C@H](CNc3ccccc3)CC2)cc1
200,,Cc1cc(CNc2ccccc2)c(C)cc1CNc1ccccc1
10,,c1ccc(NCc2cccc(CNc3ccccc3)c2)cc1
25,,COc1ccc(NCc2ccc(CNc3ccc(OC)cc3)cc2)cc1
20,,CCc1ccc(NCc2ccc(CNc3ccc(CC)cc3)cc2)cc1
> 1000,,N=C(N)c1ccc(C(=N)N)cc1
80,,c1ccc(CNCc2ccc(CNCc3ccccc3)cc2)cc1

EC [nM],EC50 [nM],SMILES
1,,Fc1ccccc1NCc1ccc(CNc2ccccc2F)cc1
> 1000,,CN(C)CCNCc1ccc(CNCCN(C)C)cc1
100,,c1ccc(NCc2ccc(CNc3ccccc3)c3ccccc23)cc1
> 1000,,Cc1c(C)c(CN)c(C)c(C)c1CN
1000,,FC(F)(F)c1cccc(NCc2ccc(CNc3cccc(C(F)(F)F)c3)cc2)c1
> 1000,,Oc1cc(CN2CCOCC2)c(O)cc1CN1CCOCC1
10,,c1ccc(NCc2ccc(CNc3ccccc3)cc2)cc1
> 1000,,N=C(N)NCc1ccc(CNC(=N)N)cc1
10,,Cc1ccc(NCc2ccc(CNc3ccc(C)cc3)cc2)cc1
> 1000,,NCc1ccc(CN)cc1
10,,Cc1c(C)c(CNc2ccccc2)c(C)c(C)c1CNc1ccccc1
100,,CN(Cc1ccc(CN(C)c2ccccc2)cc1)c1ccccc1
> 1000,,C(=N\NC1=NCCN1)/c1ccc(/C=N/NC2=NCCN2)cc1
100,,Fc1cccc(NCc2ccc(CNc3cccc(F)c3)cc2)c1
1000,,N#Cc1ccc(NCc2ccc(CNc3ccc(C#N)cc3)cc2)cc1
,1,c1ccc(NCc2ccc(CNc3ccccn3)cc2)nc1
> 1000,,CN(C)Cc1ccc(CN(C)C)cc1
> 1000,,Cc1cc(CN)c(C)cc1CN
1,,COc1cccc(NCc2ccc(CNc3cccc(OC)c3)cc2)c1

SMILES,EC [nM],EC50 [nM]
O=[N+]([O-])c1ccc(NCc2ccc(CNc3ccc([N+](=O)[O-])cc3)cc2)cc1,1000,
C[N+](C)(C)Cc1ccc(C[N+](C)(C)C)cc1,> 1000,
N=C(N)N/N=C/c1ccc(/C=N/NC(=N)N)cc1,100,
c1ccc(CNc2ccccc2)cc1,> 1000,
O=[N+]([O-])c1cccc(NCc2ccc(CNc3cccc([N+](=O)[O-])c3)cc2)c1,1,

# Same assay, conditions: read-out: EC50
row,EC50 [nM],SMILES
1,0.3,c1ccc(NCc2ccc(CNc3ccccn3)cc2)nc1

# Test system: MDA-MB-231
# Assay: Cytotoxicity against MDA-MB-231 cells
# Assay type: functional
# Settings: Homo sapiens
row,SMILES,CC50 [nM]
1,N=C(N)NCCC[C@H](NC(=O)[C@@H]1CSSC[C@H](NC(=O)[C@H](Cc2ccc3ccccc3c2)NC(=O)[C@H](CCCNC(=N)N)NC(=O)[C@@H](N)CCCNC(=N)N)C(=O)N[C@@H](Cc2ccc(O)cc2)C(=O)N[C@@H](CCCNC(N)=O)C(=O)N[C@@H](CCCCN)C(=O)N[C@H](CCCCN)C(=O)N2CCC[C@H]2C(=O)N[C@@H](Cc2ccc(O)cc2)C(=O)N[C@@H](CCCNC(=N)N)C(=O)N[C@@H](CCCNC(N)=O)C(=O)N1)C(N)=O (H-RR[2Nal]CY[Cit]K[dK]PYR[Cit]CR-NH2; disulfide 4-13),410000

# Target: T1, C-X-C chemokine receptor type 4
# Assay: Inhibition of CXCR4 in MDA-MB-231 cells
# Assay type: cell-based
# Settings: not given
# How it was run: as §1
row,IC50 [nM],SMILES
1,0.6,N=C(N)NCCC[C@H](NC(=O)[C@@H]1CSSC[C@H](NC(=O)[C@H](Cc2ccc3ccccc3c2)NC(=O)[C@H](CCCNC(=N)N)NC(=O)[C@@H](N)CCCNC(=N)N)C(=O)N[C@@H](Cc2ccc(O)cc2)C(=O)N[C@@H](CCCNC(N)=O)C(=O)N[C@@H](CCCCN)C(=O)N[C@H](CCCCN)C(=O)N2CCC[C@H]2C(=O)N[C@@H](Cc2ccc(O)cc2)C(=O)N[C@@H](CCCNC(=N)N)C(=O)N[C@@H](CCCNC(N)=O)C(=O)N1)C(N)=O (H-RR[2Nal]CY[Cit]K[dK]PYR[Cit]CR-NH2; disulfide 4-13)

# Test system: not listed separately
# Assay: Selectivity index, ratio of IC50 for CXCR4 to CC50 for MDA-MB-231 cells
# Assay type: functional, Homo sapiens
# Settings: not given
row,SMILES,Ratio
1,N=C(N)NCCC[C@H](NC(=O)[C@@H]1CSSC[C@H](NC(=O)[C@H](Cc2ccc3ccccc3c2)NC(=O)[C@H](CCCNC(=N)N)NC(=O)[C@@H](N)CCCNC(=N)N)C(=O)N[C@@H](Cc2ccc(O)cc2)C(=O)N[C@@H](CCCNC(N)=O)C(=O)N[C@@H](CCCCN)C(=O)N[C@H](CCCCN)C(=O)N2CCC[C@H]2C(=O)N[C@@H](Cc2ccc(O)cc2)C(=O)N[C@@H](CCCNC(=N)N)C(=O)N[C@@H](CCCNC(N)=O)C(=O)N1)C(N)=O (H-RR[2Nal]CY[Cit]K[dK]PYR[Cit]CR-NH2; disulfide 4-13),680000

# Target: T1, C-X-C chemokine receptor type 4
# Assay: Antagonist activity at CXCR4 in human U87 cells assessed as inhibition of SDF1-induced modulation of cAMP production by TR-FRET assay
# Assay type: functional, cell-based
# Settings: U-87MG ATCC
# How it was run: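 U87 glioma cells overexpressing CD4 and CXCR4 (U87CD4CXCR4), seeded 2500 cells/well in 2% FBS 48 h before test. Cells pretreated with compound at various concentrations for 15 min at room temperature, then challenged with 150 ng/mL SDF-1. SDF-1-driven cAMP reduction measured by TR-FRET LANCE cAMP kit as Gi function readout.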
row,Activity,SMILES
1,Dose-dependent effect,c1ccc(NCc2ccc(CNc3ccccn3)cc2)nc1

# Test system: MDA-MB-231
# Assay: Inhibition of SDF1-mediated invasion of human MDA-MB-231 cells
# Assay type: functional, cell-based
# Settings: not given
# How it was run: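 Matrigel invasion chamber; MDA-MB-231 cells mixed with compound before seeding in top chamber, 200 ng/mL SDF-1α in bottom chamber as chemoattractant. Incubated 22 h in humidified incubator. Non-invading cells swabbed off the top. Invaded cells on the underside fixed in methanol, stained with H&E and counted to give invasion rate.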
row,EC50 [nM],SMILES
1,5.2,c1ccc(NCc2ccc(CNc3ccccn3)cc2)nc1

# Reference: ChEMBL document CHEMBL1138262, “Discovery of small molecule CXCR4 antagonists” (J Med Chem, 2007)
